In ChEMBL document CHEMBL1123535, “Thiol addition to quinones: model reactions for the inactivation of thymidylate synthase by 5-p-benzoquinonyl-2'-deoxyuridine 5'-phosphate” (J Med Chem, 1986):
One block for each compound: values may come before it.

Tests used:
Thymidylate synthase [1] = molecular target: T1, Thymidylate synthase (Homo sapiens, UniProt P04818); test: The rate constant in Acetonitrile and buffered aqueous acetonitrile solution, at 25 degrees Celsius and pH 7.4
Target sequence in this assay (P04818 2-313 limits assumed): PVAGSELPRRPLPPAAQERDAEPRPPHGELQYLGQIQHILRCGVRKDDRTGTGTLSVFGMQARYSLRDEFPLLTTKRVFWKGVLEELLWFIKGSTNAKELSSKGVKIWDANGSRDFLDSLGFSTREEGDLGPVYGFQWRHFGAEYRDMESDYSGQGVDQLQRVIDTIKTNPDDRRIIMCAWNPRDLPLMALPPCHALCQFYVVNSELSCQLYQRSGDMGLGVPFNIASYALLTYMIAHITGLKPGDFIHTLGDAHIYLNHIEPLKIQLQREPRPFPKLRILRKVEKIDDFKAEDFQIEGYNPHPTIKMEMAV

Thymidylate synthase [2] = molecular target: T1, Thymidylate synthase; test: The rate constant in Acetonitrile and buffered aqueous acetonitrile solution, at 30 degrees C and pH 6.8
Target sequence in this assay (P04818 2-313 limits assumed): as above

Thymidylate synthase [3] = molecular target: T1, Thymidylate synthase; test: The rate constant in 70% ethanol
Target sequence in this assay (P04818 2-313 limits assumed): as above

Thymidylate synthase [4] = molecular target: T1, Thymidylate synthase
Target sequence in this assay (P04818 2-313 limits assumed): as above

Thymidylate synthase [5] = molecular target: T1, Thymidylate synthase; test: Binding affinity against thymidylate synthase
Procedure, shortened: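 Thymidylate synthase was inactivated at pH 6.8 and 30 °C, and time-dependent loss of activity was followed. Observed inactivation rate constants, including runs with substrate present (substrate protection), were fitted to 1/kobsd = [Ki[S]/(Km[I]) + Ki/kinact](1/[I]) + 1/kinact to give Ki and kinact. The second-order constant was taken as kinact/Ki.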
Target sequence in this assay (P04818 whole entry): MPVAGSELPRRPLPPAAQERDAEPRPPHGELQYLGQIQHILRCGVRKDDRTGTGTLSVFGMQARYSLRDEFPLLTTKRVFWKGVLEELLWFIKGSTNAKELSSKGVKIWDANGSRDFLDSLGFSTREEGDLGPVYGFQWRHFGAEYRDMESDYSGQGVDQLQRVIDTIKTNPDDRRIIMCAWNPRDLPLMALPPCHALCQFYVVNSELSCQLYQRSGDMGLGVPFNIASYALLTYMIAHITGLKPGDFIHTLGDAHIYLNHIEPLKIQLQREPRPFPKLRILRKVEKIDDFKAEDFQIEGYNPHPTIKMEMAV

Thymidylate synthase [6] = molecular target: T1, Thymidylate synthase; test: The rate constant in Acetonitrile and buffered aqueous acetonitrile solution, at 30 degrees Celsius and pH 8.1
Target sequence in this assay (P04818 2-313 limits assumed): as the sequence (P04818 2-313 limits assumed) above

Thymidylate synthase [7] = molecular target: T1, Thymidylate synthase; test: The observed rate constant with methyl mercaptoacetate in Acetonitrile and buffered aqueous acetonitrile solution at 1.6 x 10e-4 M concentration of 0.0061 M
Procedure, shortened: (§1)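 Quinone nucleoside reacted with excess methyl mercaptoacetate in deoxygenated acetonitrile at […]. Water content was varied by adding known amounts of water to acetonitrile dried over 3-Å sieves. Initial quinone was 7.4×10^-5 to 1.6×10^-4 M, and thiol was varied. Pseudo-first-order kobsd was measured, and k2 came from log kobsd = log k2 + n log[thiol].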
Target sequence in this assay (P04818 2-313 limits assumed): as above

Thymidylate synthase [8] = molecular target: T1, Thymidylate synthase; test: The observed rate constant with methyl mercaptoacetate in Acetonitrile and buffered aqueous acetonitrile solution at 1.6 x 10e-4 M concentration of 0.012 M; procedure, shortened: as §1
Thymidylate synthase [9] = molecular target: T1, Thymidylate synthase; test: The observed rate constant with methyl mercaptoacetate in Acetonitrile and buffered aqueous acetonitrile solution at 7.4 x 10e-5 M concentration of 0.0019 M; procedure, shortened: as §1
Thymidylate synthase [10] = molecular target: T1, Thymidylate synthase; test: The observed rate constant with methyl mercaptoacetate in Acetonitrile and buffered aqueous acetonitrile solution at 1.4 x 10e-4 M concentration of 0.0077; procedure, shortened: as §1
Thymidylate synthase [11] = molecular target: T1, Thymidylate synthase; test: The rate constant with methyl mercaptoacetate in Acetonitrile and buffered aqueous acetonitrile solution at concentration of 0.00096 M; procedure, shortened: as §1
Thymidylate synthase [12] = molecular target: T1, Thymidylate synthase; test: The observed rate constant with methyl mercaptoacetate in Acetonitrile and buffered aqueous acetonitrile solution at 7.4 x 10e-5 M concentration of 0.0039 M; procedure, shortened: as §1
Thymidylate synthase [13] = molecular target: T1, Thymidylate synthase; test: The observed rate constant with methyl mercaptoacetate in Acetonitrile and buffered aqueous acetonitrile solution at 1.6 x 10e-4 M concentration of 0.0036 M; procedure, shortened: as §1
Thymidylate synthase [14] = molecular target: T1, Thymidylate synthase; test: The observed rate constant with methyl mercaptoacetate in Acetonitrile and buffered aqueous acetonitrile solution at 9.7 x 10e-5 M concentration of 0.00096 M; procedure, shortened: as §1
Thymidylate synthase [15] = molecular target: T1, Thymidylate synthase; test: The observed rate constant with methyl mercaptoacetate in Acetonitrile and buffered aqueous acetonitrile solution at 7.4 x 10e-5 M concentration of 0.00098 M; procedure, shortened: as §1
Thymidylate synthase [16] = molecular target: T1, Thymidylate synthase; test: The observed rate constant with methyl mercaptoacetate in Acetonitrile and buffered aqueous acetonitrile solution at 1.6 x 10e-4 M concentration of 0.0026 M; procedure, shortened: as §1
Thymidylate synthase [17] = molecular target: T1, Thymidylate synthase; test: The observed rate constant with methyl mercaptoacetate in Acetonitrile and buffered aqueous acetonitrile solution at 9.7 x 10e-5 M concentration of 0.0048 M; procedure, shortened: as §1
Thymidylate synthase [18] = molecular target: T1, Thymidylate synthase; test: The rate constant with methyl mercaptoacetate in Acetonitrile and buffered aqueous acetonitrile solution at concentration of 0.012 M; procedure, shortened: as §1
Thymidylate synthase [19] = molecular target: T1, Thymidylate synthase; test: The observed rate constant with methyl mercaptoacetate in Acetonitrile and buffered aqueous acetonitrile solution at 1.4 x 10e-4 M concentration of 0.0020; procedure, shortened: as §1
Thymidylate synthase [20] = molecular target: T1, Thymidylate synthase; test: The observed rate constant with methyl mercaptoacetate in Acetonitrile and buffered aqueous acetonitrile solution at 1.6 x 10e-4 M concentration of 0.0015 M; procedure, shortened: as §1
Thymidylate synthase [21] = molecular target: T1, Thymidylate synthase; test: The observed rate constant with methyl mercaptoacetate in Acetonitrile and buffered aqueous acetonitrile solution at 9.7 x 10e-5 M concentration of 0.0096 M; procedure, shortened: as §1
Thymidylate synthase [22] = molecular target: T1, Thymidylate synthase; test: The observed rate constant with methyl mercaptoacetate in Acetonitrile and buffered aqueous acetonitrile solution at 9.7 x 10e-5 M concentration of 0.0029 M; procedure, shortened: as §1
Thymidylate synthase [23] = molecular target: T1, Thymidylate synthase; test: The rate constant with methyl mercaptoacetate in Acetonitrile and buffered aqueous acetonitrile solution at concentration of 0.0077 M; procedure, shortened: as §1
Thymidylate synthase [24] = molecular target: T1, Thymidylate synthase; test: The rate constant with methyl mercaptoacetate in Acetonitrile and buffered aqueous acetonitrile solution at concentration of 0.0039 M; procedure, shortened: as §1
Thymidylate synthase [25] = molecular target: T1, Thymidylate synthase; test: The observed rate constant with methyl mercaptoacetate in Acetonitrile and buffered aqueous acetonitrile solution at 1.4 x 10e-4 M concentration of 0.0039; procedure, shortened: as §1
Thymidylate synthase [26] = molecular target: T1, Thymidylate synthase; test: The rate constant in 75% aqueous Acetonotrileas methyl mercaptoacetate as reagent
Thymidylate synthase [27] = molecular target: T1, Thymidylate synthase; test: The rate constant in 75% aqueous Acetonitrile […] as reagent

- k2 (Thymidylate synthase [1]): 0.037 M⁻¹ s⁻¹
SMILES: CC1C=CC(=O)O1 (centres undefined)

- k2 (Thymidylate synthase [2]): 2600 M⁻¹ s⁻¹
SMILES: O=C1C=CC(=O)C(c2ccccc2)=C1

- k2 (Thymidylate synthase [3]): 0.14 M⁻¹ s⁻¹
SMILES: CC1=CC(=O)c2ccccc2C1=O

- k2 (Thymidylate synthase [2]): 32000 M⁻¹ s⁻¹
- k cat (Thymidylate synthase [4]): 0.065 s⁻¹
- Ki (Thymidylate synthase [5]): 2000 nM
SMILES: O=C1C=CC(=O)C(c2cn([C@H]3C[C@H](O)[C@@H](COP(=O)(O)O)O3)c(=O)[nH]c2=O)=C1

SMILES: C=CC(=O)OC
- k2 (Thymidylate synthase [6]): 0.11 M⁻¹ s⁻¹

- k obs (Thymidylate synthase [7]): 0.00952 s⁻¹
- k obs (Thymidylate synthase [8]): 0.0197 s⁻¹
- k obs (Thymidylate synthase [9]): 0.00919 s⁻¹
- k obs (Thymidylate synthase [10]): 0.0167 s⁻¹
- k2 (Thymidylate synthase [11]): 0.53 M⁻¹ s⁻¹
- k obs (Thymidylate synthase [12]): 0.0184 s⁻¹
- k obs (Thymidylate synthase [13]): 0.00518 s⁻¹
- k obs (Thymidylate synthase [14]): 0.000434 s⁻¹
- k obs (Thymidylate synthase [15]): 0.00384 s⁻¹
- k obs (Thymidylate synthase [16]): 0.00334 s⁻¹
- k obs (Thymidylate synthase [17]): 0.0025 s⁻¹
- k2 (Thymidylate synthase [18]): 1.7 M⁻¹ s⁻¹
- k obs (Thymidylate synthase [19]): 0.00434 s⁻¹
- k obs (Thymidylate synthase [20]): 0.00184 s⁻¹
- k obs (Thymidylate synthase [21]): 0.00501 s⁻¹
- k obs (Thymidylate synthase [22]): 0.00154 s⁻¹
- k2 (Thymidylate synthase [23]): 2.3 M⁻¹ s⁻¹
- k2 (Thymidylate synthase [24]): 4.7 M⁻¹ s⁻¹
- k obs (Thymidylate synthase [25]): 0.00969 s⁻¹
SMILES: CC(=O)OC[C@H]1O[C@@H](n2cc(C3=CC(=O)C=CC3=O)c(=O)[nH]c2=O)C[C@@H]1OC(C)=O

- k2 (Thymidylate synthase [2]): > 760000 M⁻¹ s⁻¹
SMILES: O=c1ccn([C@H]2C[C@H](O)[C@@H](COP(=O)(O)O)O2)c(=O)[nH]1

SMILES: O=C1C=CC(=O)C(c2cn([C@H]3C[C@H](O)[C@@H](CO)O3)c(=O)[nH]c2=O)=C1
- k2 (Thymidylate synthase [26]): > 1000 M⁻¹ s⁻¹
- k2 (Thymidylate synthase [27]): 5 M⁻¹ s⁻¹
